Reference: ChEMBL document CHEMBL2440116, “Structure-activity relationships of 2-aminothiazoles effective against Mycobacterium tuberculosis” (Bioorg Med Chem, 2013)
Converted amounts (≈) assume the structure as drawn.

Tests used:
Liver microsomes [1] = experiment: Drug metabolism in human liver microsomes; type: ADME, Microsome
Liver microsomes [2] = experiment: Half life in human liver microsomes; type: ADME, Microsome
Liver = experiment: Half life in CD-1 mouse liver microsomes; type: ADME, Microsome
Outline: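 CD-1 mouse liver microsomes; compound from 2 mM DMSO stock in 0.1 M sodium phosphate pH 7.4 with NADPH, preincubated 5 min at 37 °C before microsomes added. Aliquots taken at 0–60 min and quenched with ice-cold acetonitrile, run in duplicate. Minus-NADPH control sampled at 0 and 60 min. Remaining parent measured by isocratic C8 HPLC with UV at 220 nm.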

[3] = Therapeutic index, ratio of EC50 for african green monkey Vero cells to MIC for Mycobacterium tuberculosis H37Rv; type: cell-based; details: read-out: TI
Vero = experiment: Cytotoxicity against african green monkey Vero cells after 72 hrs by MTT assay; type: cell-based; details: Chlorocebus sabaeus
Outline: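 Vero (CCL-81) cells in MEM with 10% FBS, penicillin-streptomycin and Glutamax, seeded at 3.0×10⁴ per well and left to adhere overnight. Compounds added from DMSO at final 100–0.16 μM, triplicate, for 72 h at 37 °C, 4.5% CO2. Then MTT 1.0 mg/mL in phenol-red-free RPMI for 3 h, formazan dissolved in isopropanol, A570 minus A690. Viability taken relative to DMSO control; EC50 from dose-response curves.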

[4] = tested on: Mycobacterium tuberculosis; experiment: Antitubercular activity against Mycobacterium tuberculosis H37Rv in GAST media with glycerol and alanine after 7 to 14 days by broth microdilution method; type: functional
[5] = tested on: Mycobacterium tuberculosis; experiment: Antitubercular activity against Mycobacterium tuberculosis H37Rv in Middlebrook 7H9 broth with butyrate after 7 to 14 days by broth microdilution method; type: functional
[6] = tested on: Mycobacterium tuberculosis; experiment: Antitubercular activity against Mycobacterium tuberculosis H37Rv in Middlebrook 7H9 broth with glucose after 7 to 14 days by broth microdilution method; type: functional
Outline: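 Broth microdilution of H37Rv in 7H9 with 0.8 g/L NaCl, 5 g/L BSA fraction V, 4 g/L glucose and 0.05% Tyloxapol. Run in quadruplicate from DMSO stocks with DMSO controls; isoniazid positive control.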

[7] = Solubility of the compound; type: physicochemical

## O=C(Nc1nc(-c2ccccn2)cs1)c1cccc(Cl)c1
Liver microsomes [1]
  Drug metabolism: Active
Liver microsomes [2]
  t1/2: 28 min
Liver
  t1/2: 19 min
[3]
  selectivity ratio: 30
Vero
  EC50: 7 µM
[4]
  MIC99: 0.049 µM (≈ 0.0155 µg/mL)
[5]
  MIC99: 0.024 µM (≈ 0.00758 µg/mL)
[6]
  MIC99: 0.19 µM (≈ 0.06 µg/mL)

## O=C(Nc1nc(-c2ccccn2)cs1)c1cccc(Br)c1
Liver
  t1/2: 11 min
Vero
  EC50: 16.1 µM
[4]
  MIC99: 0.049 µM (≈ 0.0177 µg/mL)
[5]
  MIC99: 0.024 µM (≈ 0.00865 µg/mL)
[6]
  MIC99: 0.098 µM (≈ 0.0353 µg/mL)

## O=C(Nc1nc(-c2ccccn2)cs1)c1ccc(Br)cc1
Liver
  t1/2: 6.8 min
Vero
  EC50: 4.7 µM
[4]
  MIC99: 0.049 µM (≈ 0.0177 µg/mL)
[5]
  MIC99: 0.098 µM (≈ 0.0353 µg/mL)
[6]
  MIC99: 0.19 µM (≈ 0.0684 µg/mL)

## Cc1cccc(C(=O)Nc2nc(-c3ccccn3)cs2)c1
Liver
  t1/2: 6.7 min
[3]
  selectivity ratio: 11
Vero
  EC50: 4.1 µM
[4]
  MIC99: 0.049 µM (≈ 0.0145 µg/mL)
[5]
  MIC99: 0.049 µM (≈ 0.0145 µg/mL)
[6]
  MIC99: 0.19 µM (≈ 0.0561 µg/mL)

## COc1ccc(C(=O)Nc2nc(-c3ccccn3)cs2)cc1
Liver
  t1/2: 16 min
[3]
  selectivity ratio: 24
Vero
  EC50: 9.2 µM
[4]
  MIC99: 0.098 µM (≈ 0.0305 µg/mL)
[5]
  MIC99: 0.19 µM (≈ 0.0592 µg/mL)
[6]
  MIC99: 0.39 µM (≈ 0.121 µg/mL)

## O=C(Nc1nc(-c2ccccn2)cs1)c1ccccc1OCc1ccccc1
[7]
  solubility: Insoluble
[4]
  MIC99: 50 µM (≈ 19.4 µg/mL)
[5]
  MIC99: > 50 µM
[6]
  MIC99: > 50 µM

## O=C(Nc1nc(-c2ccccn2)cs1)c1ccccn1
[3]
  selectivity ratio: 0.9
Vero
  EC50: 5.4 µM
[4]
  MIC99: 1.6 µM (≈ 0.452 µg/mL)
[5]
  MIC99: 3.1 µM (≈ 0.875 µg/mL)
[6]
  MIC99: 6.3 µM (≈ 1.78 µg/mL)
